Data from BindingDB's records for doi:10.1016/j.bmcl.2019.05.024 (Harvard Medical School, 2019).

Legend:
[1] = target: Cyclin-dependent kinase 14 (Homo sapiens, UniProt O94921); assay: Inhibition of FLAG-tagged CDK14 (unknown origin) expressed in human HEK293 cells assessed as blocking of CDK14 pulldown incubated for 4 hrs by biotinylated JNK-IN- based pull down assay
Summary of the method: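 Cells were treated with compound at various doses for 4 h and then lysed. Lysates were incubated with biotinylated JNK-IN-7 and captured on streptavidin-coated beads. CDK14 capture was detected by western blot.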

[2] = target: Cyclin-dependent kinase 14/Cyclin-Y (Homo sapiens, UniProt O94921+Q8ND76); assay: Inhibition of recombinant GST-tagged human full length CDK14/cyclin Y (2 to end residues) preincubated for 30 mins by Lantha screen eu binding assay
Cyclin-dependent kinase 14/Cyclin-Y, sequence (O94921 whole entry): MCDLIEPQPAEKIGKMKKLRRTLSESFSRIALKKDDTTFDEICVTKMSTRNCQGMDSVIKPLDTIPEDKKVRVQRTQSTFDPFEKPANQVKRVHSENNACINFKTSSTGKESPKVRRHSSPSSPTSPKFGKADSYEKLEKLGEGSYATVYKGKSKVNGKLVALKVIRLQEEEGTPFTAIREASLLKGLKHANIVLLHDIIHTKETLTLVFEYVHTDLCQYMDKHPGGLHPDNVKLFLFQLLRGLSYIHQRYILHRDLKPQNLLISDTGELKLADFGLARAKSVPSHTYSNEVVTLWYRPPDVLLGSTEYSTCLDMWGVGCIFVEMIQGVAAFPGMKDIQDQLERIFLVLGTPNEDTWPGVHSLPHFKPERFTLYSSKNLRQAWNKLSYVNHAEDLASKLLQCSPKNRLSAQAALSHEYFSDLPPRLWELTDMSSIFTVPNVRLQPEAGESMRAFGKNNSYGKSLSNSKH
Cyclin-dependent kinase 14/Cyclin-Y, sequence (Q8ND76 2-341 limits assumed): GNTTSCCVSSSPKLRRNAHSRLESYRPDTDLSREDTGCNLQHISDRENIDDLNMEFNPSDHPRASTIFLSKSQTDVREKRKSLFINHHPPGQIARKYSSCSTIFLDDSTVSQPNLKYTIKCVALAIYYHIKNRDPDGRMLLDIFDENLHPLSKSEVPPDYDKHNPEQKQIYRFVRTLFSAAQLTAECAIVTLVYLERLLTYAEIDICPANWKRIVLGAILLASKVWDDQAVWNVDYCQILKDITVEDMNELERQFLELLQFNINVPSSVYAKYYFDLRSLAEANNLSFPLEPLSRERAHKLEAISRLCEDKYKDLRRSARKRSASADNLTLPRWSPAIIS
Summary of the method: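 CDK14 binding was measured in a LanthaScreen binding assay. IC50 is the average of three replicates, reported ± standard error.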

Cyclin-dependent kinase 14, sequence (O94921 whole entry): as the sequence (O94921 whole entry) above

| IC50 [1] [nM] | IC50 [2] [nM] | Compound |
| --- | --- | --- |
| 500 | – | C=CC(=O)Nc1cccc(C(=O)N2CCC(NC(=O)c3n[nH]cc3NC(=O)c3c(Cl)cccc3Cl)CC2)c1 |
| – | 17 | CN(C)CC=CC(=O)Nc1cccc(C(=O)Nc2ccc(NC(=O)c3n[nH]cc3NC(=O)c3c(Cl)cccc3Cl)cc2)c1 |
